Rows were chosen to be rich in hits. Some 1.2% of all compounds tested hit in one or more screens of this group.
HNF4A DNA FP = change in binding of human HNF4A to DNA, primary screen, biochemical, fluorescence polarization, FITC-DNA. Hepatocyte nuclear factor 4-alpha (Homo sapiens), P41235. 1 h. activity change, % at 10 µM. actives 0.3% (n = 360,000). AID 1224865, 2016; in the data active = activity change above about 30%, passing the limit was not always enough
TPT1 inh = Candida albicans TPT1 enzyme inhibitors, primary screen, biochemical, fluorescence polarization | actives 0.81% (n = 300,000) | tRNA 2'-phosphotransferase TPT1 (Candida albicans SC5314) | inhibition, % at 5 µM | recombinant caTPT1, FP RNA substrate dephosphorylation;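 active = inhibition above the mean of all tested compounds plus 3 SD, set per screening campaign, cut at about 24% in these data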;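 note: plate controls were DMSO alone for no effect and ferristatin control at 100 nM for full effect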
CSN deneddyl inh = inhibitors of CSN-mediated cullin deneddylation, primary screen, biochemical, fluorescence polarization, uHTS. COP9 signalosome complex subunit 5 (Homo sapiens), Q92905. Purified CSN, SCF-Nedd8-OG deneddylation. inhibition, % at 12.5 µM. actives 0.38% (n = 360,000);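 active = pattern-corrected inhibition above about 35%, with an unprinted fluorescence ratio check between 0.5 and 1.5, limit read from the data, passing the limit was not always enough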;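 note: 0% = enzyme with substrate and 100% = substrate without enzyme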
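Detection – fluorescence polarization · System – HEK293T-derived human Csn5 enzyme · Controls – substrate-only high control, full reaction low control · Timing – 90 min, room temperature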
Rtt109 Vps75 = inhibitors of C. albicans Rtt109/Vps75 HAT, primary screen, biochemical, ThioGlo CoA-SH fluorescence, plate reader; Histone acetyltransferase RTT109 (Candida albicans (strain SC5314 / ATCC MYA-2876)), …; AID 540336, 2011; purified Rtt109/Vps75, 4 h; actives 0.16% (n = 330,000); inhibition, % at 34.9 µM;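 active = inhibition of at least 50% in every replicate; inconclusive = best replicate reaches 50% inhibition but some replicates fall short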
Target sequence (Q5AAJ8 whole entry, looked up): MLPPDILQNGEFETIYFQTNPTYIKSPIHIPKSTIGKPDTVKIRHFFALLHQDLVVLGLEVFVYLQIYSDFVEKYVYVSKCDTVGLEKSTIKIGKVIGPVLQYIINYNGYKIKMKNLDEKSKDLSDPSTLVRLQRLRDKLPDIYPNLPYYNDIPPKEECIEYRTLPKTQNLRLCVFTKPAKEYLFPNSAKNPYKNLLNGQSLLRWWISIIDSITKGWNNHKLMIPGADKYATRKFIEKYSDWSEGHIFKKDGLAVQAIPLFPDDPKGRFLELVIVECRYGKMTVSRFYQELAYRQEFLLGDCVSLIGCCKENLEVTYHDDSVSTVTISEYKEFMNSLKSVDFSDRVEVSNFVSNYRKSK
Active calls of the source: *; i = inactive; ? = inconclusive; . = no result shown; + = active, no number.

SMILES	HNF4A DNA FP	TPT1 inh	CSN deneddyl inh	Rtt109 Vps75
CCOC(=O)C1=CN(Cc2cccc(F)c2)S(=O)(=O)N(C)C1c1cccc(OC)c1 (centres undefined)	0	.	2	-10
CCN(CC)C(=O)COc1coc(CN2CCN(c3ccccc3)CC2)cc1=O	3	2	2	9
CN1CCc2c(sc(N)c2C(=O)O)C1	-3	-15	-3	-3
CC(C)[C@H]1CN=C2N(C[C@H](C)NC(=O)CCC3CCCCC3)[C@H](Cc3ccc(O)cc3)CN21	26	1	74*	-16
Nc1ncnc2c1ncn2[C@@H]1O[C@H](C(=O)N[C@H](CO)Cc2ccc(O)cc2)[C@@H](O)[C@H]1O	5	.	-1	.
CC(=O)c1cccc(OC(=O)Oc2cccc(C(C)=O)c2)c1	-2	.	6	9
CC(C)n1c(O)c(N=Nc2ccc(Cl)nn2)c2ccccc21	33	4	44*	-15
CCOC(=O)CC[C@H](NC(=O)Cn1cnc2c(NCc3ccccc3)ncnc21)C(=O)OCC	-3	.	0	-2
Cc1cc(Oc2ccc(C(C)(C)C)cc2)nc(N2CCOCC2)n1	-2	-2	8	-5
O=C(CN1CCCCC1)Nc1ccc(N2CCCCCC2)cc1	72*	0	-3	3
O=C(OCCNc1ccc(C(F)(F)F)cc1[N+](=O)[O-])c1cc2ccccc2oc1=O	177	-1	95*	-8
c1ccc(Oc2ccc(-n3cnnn3)cc2)cc1	57*	-2	1	-8
COc1ccc2c(CN3CCN(c4ccccc4F)CC3)cc(=O)oc2c1	-2	.	100*	.
O=S(=O)(Cc1ccccc1)c1cnc2ccccc2n1	1	-1	-2	4
CCOC(=O)/C=c1\s/c(=C\c2ccc3cc(OC)ccc3c2)c(=O)n1CC(=O)NCc1ccc2c(c1)OCO2	64	2	60*	6
O=C(c1c(Cl)cccc1Cl)N1CCN(c2ncccn2)CC1	-1	0	1	-20
CCCSc1nc(C)c(-c2csc(C(C#N)=C3CCCC3)n2)cc1C#N	-13	7	45*	-2
COC(=O)[C@H](CC(C)C)NC(=O)/C=C/[C@H]1O[C@@H](n2ccc(=O)[nH]c2=O)[C@H](O)[C@@H]1O	2	.	7	.
O=c1oc(-c2cccs2)nc2sc3c(c12)CCC3	10	-3	2	4
CCN1C(=O)/C(=C/c2ccc(C)s2)NC1=S	2	7	6	8
COc1ccc(-c2cc(C#N)nc(N3CCNCC3)n2)cc1	43*	-3	3	-12
CC(C)n1c(O)c(N=NC(=O)CNC(=O)Cc2ccc(Cl)cc2)c2ccccc21	0	1	4	8
O=C(CN1CCCCC1)n1c2ccccc2c2ccccc21	-2	3	3	56*
CC(C)C[C@H](NC(=O)C1CC(=O)N(c2ccc3c(c2)OCCO3)C1)C(=O)N1CCCCC1 (some centres undefined)	0	2	-7	10
CCc1ccc(N2CSC3=C(C#N)C(c4cccs4)CC(=O)N3C2)cc1 (centres undefined)	-13	2	36*	-14
SMILES	HNF4A DNA FP	TPT1 inh	CSN deneddyl inh	Rtt109 Vps75
CC(=C\C(=O)O)/C(=C\c1cccc2ccccc12)C(=O)O	1	-1	-3	-11
CCOC(=O)/C=C/C(=O)Nc1cccc([N+](=O)[O-])c1	-1	1	-16	108*
COc1ccc(/C=N/Nc2ncc(Br)cn2)c(OC)c1	8	3	62*	3
O=C(CSc1nnnn1-c1ccccc1)Nc1nsc(-c2ccc(Cl)cc2)n1	0	-1	10	-10
Cc1ccc(N2CSC3=C(C#N)C(c4cccs4)CC(=O)N3C2)cc1 (centres undefined)	-4	6	25	5
CNS(=O)(=O)c1ccc2nc(NC(=O)/C=C/c3ccco3)sc2c1	16	8	56*	-1
Cc1ccc(C2=NN(S(C)(=O)=O)C(c3ccc4c(c3)OCO4)C2)cc1 (centres undefined)	51*	0	12	10
O=C(O)C(Cc1ccccc1)N1C(=O)/C(=C/c2ccccc2)SC1=S (centres undefined)	0	-2	0	53*
Cc1ccc(NC(=S)Nc2ccc(F)cc2)cc1C	3	-1	-1	50*
CC(C)(C)NC(=O)C(c1ccc(-c2ccccc2)cc1)n1c(=O)c(-c2ccco2)nc2ccccc21 (centres undefined)	46*	.	28	.
CSc1ncccc1C(=O)OCC(=O)Nc1ccc(N2CCOCC2)cc1	-2	.	3	-5
CCOC(=O)c1ccc(NC(=O)Nc2ccc3c4c(cccc24)C(=O)N3CC)cc1	68*	5	25	-6
COc1cc(CC(=O)N(C)CC(=O)Nc2cc(C)ccc2C)cc(OC)c1OC	4	-1	6	7
COc1ccc(/C=C2\SC(=O)NC2=S)cc1OC	-1	-5	4	9
O=C(NCC[C@H]1CC[C@@H](NC(=O)C2CCC2)[C@@H](CO)O1)c1cc(Cl)cc(Cl)c1	-2	.	-5	.
Cn1c2c(c3ccccc31)CCN1CCC[C@]21c1ccccc1	5	3	2	1
Cc1ccc(-c2csc(NC(=O)c3cccc(C)c3)c2C(=O)O)cc1	3	-1	6	-1
CCOC(=O)C1=CCC(c2ccccc2)N(S(=O)(=O)c2ccccc2[N+](=O)[O-])C1 (centres undefined)	0	.	-4	.
O=C(NCc1n[nH]c(=S)n1-c1ccc(Cl)c(Cl)c1)c1ccc(S(=O)(=O)N2CCOCC2)cc1	-2	-2	3	.
CCOC(=O)c1ccc(N/C=C/C(=O)c2ccc(OC)c(OC)c2)cc1	-2	1	101*	5
O=C(c1ccco1)N1CCN(C(=O)C2CCN(S(=O)(=O)Cc3ccccc3)CC2)CC1	3	-2	62*	6
O=C(Nc1cccc(-c2cnc3ccccc3n2)c1)c1ccccc1	0	0	4	6
COc1cc2ccc(=O)oc2c(O)c1O	-2	.	0	126*
COc1ccc2nc(-n3c(C)ccc3C)sc2c1	4	-1	4	.
Cc1cccn2cc(-c3ccc(NC(=O)Cc4ccccc4)cc3)nc12	40*	4	13	2
N#CC1=C(N)SC(N)=C(C#N)C1CCC1CCCCC1	.	110*	.	.
Cc1nc2oc3ccccc3c(=O)c2cc1C(=O)O	1	1	-2	-1

Assay outcomes from PubChem BioAssay.
